From ChEMBL document CHEMBL1777776, “Identification of 2-mercaptohexanoic acids as dual inhibitors of 5-lipoxygenase and microsomal prostaglandin E₂ synthase-1” (Bioorg Med Chem, 2011)
Calls of active or inactive are those of the source. The rule behind the calls is not given here.

Key:
[1] = target: T1, Polyunsaturated fatty acid 5-lipoxygenase (Homo sapiens, UniProt P09917); test: Inhibition of human recombinant 5-lipoxygenase expressed in Escherichia coli BL21 assessed as enzyme product formation using arachidonic acid as substrate after 10 mins by RP-HPLC analysis
T1 sequence (P09917 whole entry): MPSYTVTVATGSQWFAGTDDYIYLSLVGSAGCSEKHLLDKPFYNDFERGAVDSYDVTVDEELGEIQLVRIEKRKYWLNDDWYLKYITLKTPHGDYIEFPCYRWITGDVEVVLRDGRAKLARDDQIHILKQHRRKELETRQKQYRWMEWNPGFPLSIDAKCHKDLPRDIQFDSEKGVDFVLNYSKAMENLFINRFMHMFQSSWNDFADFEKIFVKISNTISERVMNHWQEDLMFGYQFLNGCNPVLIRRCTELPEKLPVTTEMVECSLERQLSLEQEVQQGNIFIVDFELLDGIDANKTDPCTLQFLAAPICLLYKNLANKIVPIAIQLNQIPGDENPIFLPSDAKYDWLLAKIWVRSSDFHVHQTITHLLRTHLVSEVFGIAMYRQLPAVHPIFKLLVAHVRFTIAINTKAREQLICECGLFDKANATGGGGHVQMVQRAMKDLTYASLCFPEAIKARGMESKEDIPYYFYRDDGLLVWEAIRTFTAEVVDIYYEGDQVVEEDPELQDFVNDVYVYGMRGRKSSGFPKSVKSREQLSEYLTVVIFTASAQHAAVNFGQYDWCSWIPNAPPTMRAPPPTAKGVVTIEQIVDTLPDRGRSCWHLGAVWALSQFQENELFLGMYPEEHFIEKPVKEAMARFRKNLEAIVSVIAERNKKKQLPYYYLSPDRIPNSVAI
In short: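 Human 5-LO expressed in E. coli BL21 (pT3-5LO), affinity-purified and used at once. 0.5 µg enzyme in 1 ml PBS/EDTA with 1 mM ATP preincubated with compound 5–10 min at 4 °C, then warmed 30 s at 37 °C. Reaction started with 2 mM CaCl₂ and AA (routinely 20 µM), with or without 1 µM 13(S)-HpODE. Run 10 min at 37 °C, stopped with ice-cold methanol, products analysed by HPLC. Washout: 10-fold dilution (10 to 1 µM).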

[2] = target: T2, Cytosolic phospholipase A2 (Homo sapiens) (UniProt P47712); test: Inhibition of cPLA2 assessed as residual activity at 10 uM after 5 mins
T2 sequence (whole entry): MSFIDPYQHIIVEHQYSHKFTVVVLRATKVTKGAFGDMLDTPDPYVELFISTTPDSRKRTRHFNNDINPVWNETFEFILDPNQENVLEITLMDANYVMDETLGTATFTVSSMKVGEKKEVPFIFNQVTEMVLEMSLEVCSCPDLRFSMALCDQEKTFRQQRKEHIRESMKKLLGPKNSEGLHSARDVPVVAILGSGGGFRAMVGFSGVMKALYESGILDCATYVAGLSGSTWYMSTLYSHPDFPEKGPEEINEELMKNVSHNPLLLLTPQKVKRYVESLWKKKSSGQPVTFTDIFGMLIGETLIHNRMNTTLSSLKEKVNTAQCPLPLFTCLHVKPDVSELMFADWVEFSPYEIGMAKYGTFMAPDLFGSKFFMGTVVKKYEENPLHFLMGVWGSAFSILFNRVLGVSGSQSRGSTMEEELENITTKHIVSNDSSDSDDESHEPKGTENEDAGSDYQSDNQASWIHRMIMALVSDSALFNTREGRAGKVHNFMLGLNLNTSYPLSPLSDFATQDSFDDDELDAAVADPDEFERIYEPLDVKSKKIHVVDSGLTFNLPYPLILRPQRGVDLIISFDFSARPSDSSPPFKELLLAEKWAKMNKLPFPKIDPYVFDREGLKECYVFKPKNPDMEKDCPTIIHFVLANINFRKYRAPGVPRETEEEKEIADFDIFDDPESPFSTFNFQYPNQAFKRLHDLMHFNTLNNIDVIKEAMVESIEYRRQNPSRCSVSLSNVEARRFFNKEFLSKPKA

Prostaglandin E synthase = target: T3, Prostaglandin E synthase (Homo sapiens, UniProt O14684); test: Inhibition of mPGES-1 in human IL-1beta-stimulated A549 cell microsomes assessed as reduction of PGE2 formation from PGH2 after 15 mins; set-up: species or system Microsome
T3 sequence (O14684 whole entry): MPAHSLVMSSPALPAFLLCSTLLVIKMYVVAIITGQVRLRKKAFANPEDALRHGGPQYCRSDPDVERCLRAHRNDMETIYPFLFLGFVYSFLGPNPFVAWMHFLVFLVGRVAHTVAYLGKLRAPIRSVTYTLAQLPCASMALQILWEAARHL
In short: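 Microsomes from A549 cells stimulated 72 h with IL-1β (1 ng/ml), diluted to 50 µg/ml in 0.1 M potassium phosphate pH 7.4 with 2.5 mM glutathione. Preincubated with compound (1% DMSO final) 15 min at 4 °C. Reaction started with 20 µM PGH₂, run 1 min at 4 °C, stopped with FeCl₂/citric acid containing 11β-PGE₂; PGE₂ quantified. Mean of n = 3–5.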

[3] = target: T4, Prostaglandin G/H synthase 2 (Homo sapiens) (UniProt P35354); test: Inhibition of human recombinant COX2 assessed as residual activity at 10 uM after 5 mins
T4 sequence (whole entry): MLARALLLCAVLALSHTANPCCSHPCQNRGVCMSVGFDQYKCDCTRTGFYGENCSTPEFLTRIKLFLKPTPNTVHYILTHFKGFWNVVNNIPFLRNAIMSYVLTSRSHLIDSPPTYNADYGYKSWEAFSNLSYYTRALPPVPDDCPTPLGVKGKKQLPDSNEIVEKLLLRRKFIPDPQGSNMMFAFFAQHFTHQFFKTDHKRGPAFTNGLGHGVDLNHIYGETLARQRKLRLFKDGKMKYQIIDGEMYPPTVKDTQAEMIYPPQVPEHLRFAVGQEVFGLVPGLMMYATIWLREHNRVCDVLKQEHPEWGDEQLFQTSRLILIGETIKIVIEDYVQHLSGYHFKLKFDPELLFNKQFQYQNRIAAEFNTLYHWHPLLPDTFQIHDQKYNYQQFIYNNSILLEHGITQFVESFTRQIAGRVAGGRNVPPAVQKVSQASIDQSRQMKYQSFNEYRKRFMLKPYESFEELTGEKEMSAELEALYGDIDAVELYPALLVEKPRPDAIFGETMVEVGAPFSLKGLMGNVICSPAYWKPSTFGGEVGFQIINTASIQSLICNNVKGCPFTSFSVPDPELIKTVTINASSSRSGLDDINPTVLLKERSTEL
In short: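 Ovine COX-1 (50 units) or human recombinant COX-2 (20 units) in 1 ml 100 mM Tris pH 8 with 5 mM glutathione, 5 µM haemoglobin and 100 µM EDTA. Preincubated with 10 µM compound 5 min at 4 °C, warmed 60 s at 37 °C. Started with AA (5 µM for COX-1, 2 µM for COX-2), run 5 min at 37 °C. 12-HHT extracted and analysed by HPLC. n = 3.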

- IC50 [1]: 3.5 µM
- Activity [2]: 106%
- IC50 (Prostaglandin E synthase): 2200 nM
- inhibition [3]: inactive
SMILES: CCCCC(Sc1ccc(OCCCOc2ccc(-c3ccccc3)cc2)cc1)C(=O)O (centres undefined)
